Data set [1] has as its system Staphylococcus aureus. The experiment in a line: Antibacterial activity against Staphylococcus aureus ATCC 29213 after 16 hrs by agar dilution method. Particulars: ATCC 29213, 16 h. In kind it is functional. In a few lines:
(§1)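 Agar dilution in LB agar with compound (from methanol solutions) at final 0.5–64 μg/ml per plate. Strains grown 16 h at 37 °C, 250 rpm in LB broth, adjusted to OD600 0.25±0.05, diluted 10^4-fold; 2 μl spotted per plate, incubated 16 h at 37 °C. MIC = lowest concentration with no visible colonies; at least two independent experiments. Linezolid and PTM as controls.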
Background: In agar dilution, organisms are placed on agar that contains the substance at set levels.

For data set [2], the system named is Staphylococcus aureus. Nature of the data set: Antibacterial activity against methicillin-sensitive Staphylococcus aureus isolate 1 after 16 hrs by agar dilution method. Particulars: isolate 1, 16 h. The format is functional. In a few lines:
as §1

Data set [3] concerns Staphylococcus aureus. Nature of the data set: Antibacterial activity against methicillin-sensitive Staphylococcus aureus isolate 2 after 16 hrs by agar dilution method. The format is functional. Particulars: isolate 2, 16 h. In a few lines: as §1
The test system of data set [4] is Staphylococcus aureus. Nature of the data set: Antibacterial activity against methicillin-resistant Staphylococcus aureus isolate 3 after 16 hrs by agar dilution method. In kind it is functional. Particulars: isolate 3, 16 h. In a few lines: as §1
Data set [5] has as its system Staphylococcus aureus. The experiment in a line: Antibacterial activity against methicillin-resistant Staphylococcus aureus isolate 4 after 16 hrs by agar dilution method. The format is functional. Particulars: isolate 4, 16 h. In a few lines:
as §1

Data set [6] concerns Staphylococcus aureus. Nature of the data set: Antibacterial activity against methicillin-resistant Staphylococcus aureus isolate 5 after 16 hrs by agar dilution method. In kind it is functional. Particulars: isolate 5, 16 h. In a few lines:
as §1

Data set [7] concerns Staphylococcus aureus. The experiment in a line: Antibacterial activity against methicillin-resistant Staphylococcus aureus isolate 6 after 16 hrs by agar dilution method. The format is functional. Particulars: isolate 6, 16 h. In a few lines:
as §1

Data set [8] deals with Staphylococcus aureus. Nature of the data set: Antibacterial activity against methicillin-resistant Staphylococcus aureus after 18 hrs in presence of 10% human serum by resazurin dye-based assay. In kind it is functional. In a few lines:
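One clinical MRSA strain grown to exponential phase (OD600 = 0.5), diluted to 10^6 CFU/ml in Mueller-Hinton broth; 100 μl compound dilutions mixed with 100 μl bacteria with or without 10% human serum, 18 h at 37 °C. Resazurin (0.66 mM, 50 μl) then added and read visually.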
Background: Alamar Blue is a resazurin reagent that responds to reducing activity.

The subject of data set [9] is Staphylococcus aureus. The experiment in a line: Antibacterial activity against methicillin-resistant Staphylococcus aureus infected in C57BL/6J mouse assessed as reduction in bacterial load in blood at 50 mg/kg, ip administered 1 and 5 hrs postinfection and measured at 12 hrs post bacterial infection. The format is functional, organism-based. In a few lines: (§2)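 Female C57BL/6J mice, 6–8 weeks, 18–21 g, infected ip with 2 × 10^7 CFU MRSA in 0.2 ml saline with 5% hog gastric mucin. Dosed ip 50 mg/kg at 1 and 5 h post-infection; test agents at 5 mg/mL in 12.5% DMSO/30% propanediol/30% PEG400/27.5% saline, vancomycin in saline, saline control. At 12 h blood and homogenized kidneys plated on LB agar overnight at 37 °C for CFU; n = 5, mean ± SEM, unpaired two-tailed t-test.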

For data set [10], the system named is Staphylococcus aureus. Nature of the data set: Antibacterial activity against methicillin-resistant Staphylococcus aureus infected in C57BL/6J mouse assessed as reduction in bacterial load in kidney at 50 mg/kg, ip administered 1 and 5 hrs postinfection and measured at 12 hrs post bacterial infection. In kind it is functional, organism-based. In a few lines:
as §2

Data set [11] has as its system Mus musculus. Nature of the data set: Toxicity in C57BL/6J mouse infected with methicillin-resistant Staphylococcus aureus assessed as mouse death at 50 mg/kg, […] measured within 48 hrs. In kind it is organism-based. Particulars: in vivo, ip.
Data set [12] deals with Staphylococcus aureus. Nature of the data set: Antibacterial activity against methicillin-resistant Staphylococcus aureus infected in C57BL/6J mouse assessed as protection against lethal peritonitis by measuring mouse survival at 50 mg/kg, ip administered 1 and 5 hrs postinfection and measured up to 24 hrs post infection. In kind it is functional, organism-based. In a few lines: (§3)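 Lethal peritonitis: female C57BL/6J mice, 6–8 weeks, 18–21 g, infected ip with 2 × 10^7 CFU MRSA in 0.5 ml saline with 5% (w/v) mucin. Treated ip 0.2 mL/mouse at 1 and 5 h post-infection (n = 5/group): 50 mg/kg at 5 mg/mL in 12.5% DMSO vehicle, or 10 mg/kg at 1 mg/mL in 2.5% DMSO/30% propanediol/30% PEG400/37.5% saline; vancomycin in saline, saline control. Checked twice daily for survival and body weight over 7 days.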

The test system of data set [13] is Mus musculus. Nature of the data set: Toxicity in C57BL/6J mouse infected with methicillin-resistant Staphylococcus aureus assessed as effect on mouse body weight at 10 mg/kg, ip administered 1 and 5 hrs postinfection and measured for 7 days. In kind it is organism-based. Particulars: in vivo, 168 h. In a few lines:
as §3

Each structure is given as a SMILES string. In brackets after ≈: the same amount, converted by molar mass. Activity calls are given as the source filed them. The rule behind the calls is not given here.

Take `C[C@]12C[C@@]34C=C(c5cc6cccc7ccc8cccc5c8c76)C(=O)[C@@](C)(CCC(=O)Nc5c(O)ccc(C(=O)O)c5O)[C@@H]3[C@H](C[C@H]1C4)O2`: the MIC against Staphylococcus aureus [1] amounted to 2 µg/mL (≈ 3.12 µM); with Staphylococcus aureus [2], 2 µg/mL (≈ 3.12 µM); in the data set with Staphylococcus aureus [3], 2 µg/mL (≈ 3.12 µM); against Staphylococcus aureus [4], 4 µg/mL (≈ 6.23 µM); in the data set on Staphylococcus aureus [5], 2 µg/mL (≈ 3.12 µM); with Staphylococcus aureus [6] it was 4 µg/mL (≈ 6.23 µM). Further, the values for the MIC in the data set on Staphylococcus aureus [7] and in the data set on Staphylococcus aureus [8] were 2 µg/mL (≈ 3.12 µM) and 4 µg/mL, respectively. The result in the data set with Staphylococcus aureus [9] and in the data set on Staphylococcus aureus [10] was Active. Further, the Activity result with Mus musculus [11] was “Toxic”; in the data set on Mus musculus [13] it was “Non-Toxic”. The result with Staphylococcus aureus [12] was inactive.
Consider `C[C@]12C[C@@]34C=CC(=O)[C@@](C)(CCC(=O)Nc5c(O)ccc(C(=O)O)c5O)[C@@H]3[C@H](C[C@H]1C4)O2`, for which the MIC against Staphylococcus aureus [1] worked out at 0.5 µg/mL (≈ 1.13 µM); against Staphylococcus aureus [2], 0.5 µg/mL (≈ 1.13 µM); in the data set with Staphylococcus aureus [3], 0.5 µg/mL (≈ 1.13 µM); in the data set on Staphylococcus aureus [4] it was 0.5 µg/mL (≈ 1.13 µM); with Staphylococcus aureus [5], 1 µg/mL (≈ 2.27 µM); against Staphylococcus aureus [6], 1 µg/mL (≈ 2.27 µM). Further, the MIC is 1 µg/mL (≈ 2.27 µM) in the data set with Staphylococcus aureus [7] and 8 µg/mL with Staphylococcus aureus [8]. The result in the data set on Staphylococcus aureus [9] and in the data set on Staphylococcus aureus [10] was Active.
Regarding `C[C@]12C[C@@]34C=C(c5ccc(Br)cc5)C(=O)[C@@](C)(CCC(=O)Nc5c(O)ccc(C(=O)O)c5O)[C@@H]3[C@H](C[C@H]1C4)O2`, the minimum inhibitory concentration (MIC) against Staphylococcus aureus [1] came out at 2 µg/mL (≈ 3.35 µM); with Staphylococcus aureus [2], 2 µg/mL (≈ 3.35 µM); with Staphylococcus aureus [3] it was 4 µg/mL (≈ 6.71 µM); in the data set with Staphylococcus aureus [4], 4 µg/mL (≈ 6.71 µM); against Staphylococcus aureus [5] it was 4 µg/mL (≈ 6.71 µM); with Staphylococcus aureus [6], 2 µg/mL (≈ 3.35 µM). The molecule also came in with a minimum inhibitory concentration (MIC) in the data set with Staphylococcus aureus [7] of 2 µg/mL (≈ 3.35 µM).
With `CN[C@H](CC(C)C)C(=O)N[C@H]1C(=O)N[C@@H](CC(N)=O)C(=O)N[C@H]2C(=O)N[C@H]3C(=O)N[C@H](C(=O)N[C@H](C(=O)O)c4cc(O)cc(O)c4-c4cc3ccc4O)[C@H](O)c3ccc(c(Cl)c3)Oc3cc2cc(c3O[C@@H]2O[C@H](CO)[C@@H](O)[C@H](O)[C@H]2O[C@H]2C[C@](C)(N)[C@H](O)[C@H](C)O2)Oc2ccc(cc2Cl)[C@H]1O` [VANCOMYCIN], the result in the data set on Staphylococcus aureus [9] and in the data set with Staphylococcus aureus [10] was Active. For the same molecule, the Activity entry in the data set with Mus musculus [13] is on record as “Non-Toxic”.
With `C[C@]12C[C@@]34C=C(c5ccccc5-c5ccccc5)C(=O)[C@@](C)(CCC(=O)Nc5c(O)ccc(C(=O)O)c5O)[C@@H]3[C@H](C[C@H]1C4)O2`, the MIC came to 4 µg/mL (≈ 6.74 µM) against Staphylococcus aureus [1]; 8 µg/mL (≈ 13.5 µM) in the data set with Staphylococcus aureus [2]; 8 µg/mL (≈ 13.5 µM) against Staphylococcus aureus [3]; 8 µg/mL (≈ 13.5 µM) in the data set with Staphylococcus aureus [4]; 8 µg/mL (≈ 13.5 µM) with Staphylococcus aureus [5]; 8 µg/mL (≈ 13.5 µM) against Staphylococcus aureus [6]. Also, in the data set on Staphylococcus aureus [7], the MIC worked out at 8 µg/mL (≈ 13.5 µM).

Broadly, the MIC is the least concentration at which growth counts as inhibited.

Values taken from ChEMBL document CHEMBL4257590, “Semisynthesis of Platensimycin Derivatives with Antibiotic Activities in Mice via Suzuki-Miyaura Cross-Coupling Reactions” (J Med Chem, 2018).
